# ChEMBL document CHEMBL2321801, “Induction of ABCA1 and ABCG1 expression by the liver X receptor modulator cineole in macrophages” (Bioorg Med Chem Lett, 2013)
# Activity calls are given as the source filed them. No cut-off for these calls is given here.
# How the values were obtained:
# [1] = target: T1, Oxysterols receptor LXR-beta (Homo sapiens, UniProt P55055); assay: Binding affinity to LXRbeta (unknown origin)
# T1 sequence (P55055 whole entry): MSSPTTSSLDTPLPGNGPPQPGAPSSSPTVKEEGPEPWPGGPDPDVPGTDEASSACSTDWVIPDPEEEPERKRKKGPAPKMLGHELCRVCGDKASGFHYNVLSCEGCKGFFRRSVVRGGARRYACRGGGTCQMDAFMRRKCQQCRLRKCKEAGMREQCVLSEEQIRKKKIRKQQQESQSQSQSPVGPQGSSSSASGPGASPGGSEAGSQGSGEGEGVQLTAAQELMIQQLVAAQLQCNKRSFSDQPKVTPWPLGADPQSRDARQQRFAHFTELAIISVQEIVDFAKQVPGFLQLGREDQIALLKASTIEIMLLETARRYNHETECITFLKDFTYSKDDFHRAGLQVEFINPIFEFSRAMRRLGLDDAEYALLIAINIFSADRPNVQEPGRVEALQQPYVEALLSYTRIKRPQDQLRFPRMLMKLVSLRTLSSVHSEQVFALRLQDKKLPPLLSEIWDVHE
# [2] = target: T2, Oxysterols receptor LXR-alpha (Homo sapiens) (UniProt Q13133); assay: Induction of recruitment of Trap220 peptide to LXRalpha (unknown origin) by TR-FRET LXR-alpha co-activator assay
# T2 sequence (whole entry): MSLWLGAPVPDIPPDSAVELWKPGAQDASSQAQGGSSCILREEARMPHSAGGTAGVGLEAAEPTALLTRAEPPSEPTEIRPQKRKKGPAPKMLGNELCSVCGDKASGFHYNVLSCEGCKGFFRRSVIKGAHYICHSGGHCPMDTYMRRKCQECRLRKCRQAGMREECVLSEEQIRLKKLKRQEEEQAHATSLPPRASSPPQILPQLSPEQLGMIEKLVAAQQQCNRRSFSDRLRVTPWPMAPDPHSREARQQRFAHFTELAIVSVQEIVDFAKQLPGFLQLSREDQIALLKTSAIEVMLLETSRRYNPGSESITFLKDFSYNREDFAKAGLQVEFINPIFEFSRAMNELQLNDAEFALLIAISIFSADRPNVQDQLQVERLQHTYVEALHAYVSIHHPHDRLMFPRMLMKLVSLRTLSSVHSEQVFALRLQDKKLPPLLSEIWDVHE
# Procedure, shortened: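 Cell-free LanthaScreen TR-FRET LXR-α co-activator recruitment assay, run per kit instructions, with T0901317 as reference agonist.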
# HepG2 [3] = assay: Reduction in lipid accumulation in human HepG2 cells at 1 microM by Oil Red O staining; format: functional, cell-based
# [4] = target: T3, Oxysterols receptor LXR-beta (Homo sapiens) (UniProt P55055); assay: Induction of recruitment of D22 peptide to LXRbeta (unknown origin) by TR-FRET LXR-alpha co-activator assay
# T3 sequence (whole entry): T1 sequence (P55055 whole entry)
# [5] = target: T4, Oxysterols receptor LXR-alpha (Homo sapiens, UniProt Q13133); assay: Binding affinity to LXRalpha (unknown origin)
# T4 sequence (Q13133 whole entry): T2 sequence (whole entry)
# RAW264.7 [6] = assay: Induction of cholesterol efflux genes in mouse RAW264.7 cells assessed as increase in LXRbeta mRNA expression measured at 50 microM by qPCR; format: functional
# Procedure, shortened: (§1)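 Cells were preincubated 24 h in DMEM, then exposed 24 h to 50 or 100 µM (final) at 37 °C in 5% CO2. Vehicle was 1% DMSO, and each treatment was run at least in triplicate. Total RNA was extracted and transcripts were measured by qPCR relative to vehicle control, mean ± SE, n = 3.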
# HepG2 [7] = assay: Downregulation of LXRalpha protein expression in human HepG2 cells at 50 to 100 microM by immunoblotting; format: functional
# Procedure, shortened: (§2)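 Cells were preincubated 24 h in DMEM, then treated 24 h with 50 or 100 µM alongside a 1% DMSO vehicle. They were lysed in ice-cold Tris-HCl pH 7.4/EDTA/NaCl/0.5% Triton X-100 buffer with protease inhibitors. 30 µg protein was run on 10% SDS-PAGE and transferred to nitrocellulose. Blots were probed with target antibodies, with α-tubulin as reference, n = 3.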
# HepG2 [8] = assay: Downregulation of SCD-1 mRNA expression in human HepG2 cells at 50 to 100 microM by qPCR; format: functional; procedure, shortened: as §1
# HepG2 [9] = assay: Reduction in lipid accumulation in human HepG2 cells at 50 microM by Oil Red O staining; format: functional, cell-based
# [10] = target: Oxysterols receptor LXR-beta (Homo sapiens) (UniProt P55055); assay: Agonist activity at LXRbeta (unknown origin) transfected in human CHO-K1 cells assessed as induction of transactivation at 200 microM by luciferase reporter gene transactivation assay relative to control
# RAW264.7 [11] = assay: Induction of cholesterol efflux genes in mouse RAW264.7 cells assessed as increase in LXRbeta protein expression measured at 100 microM by immunoblotting; format: functional, cell-based; procedure, shortened: as §2
# HepG2 [12] = assay: Reduction in lipid accumulation in human HepG2 cells at 100 microM by Oil Red O staining; format: functional, cell-based
# [13] = target: Oxysterols receptor LXR-beta (Homo sapiens) (UniProt P55055); assay: Agonist activity at LXRbeta (unknown origin) transfected in human CHO-K1 cells assessed as induction of transactivation at 100 microM by luciferase reporter gene transactivation assay relative to control
# RAW264.7 [14] = assay: Induction of LXR-responsive genes in mouse RAW264.7 cells assessed as increase in Abca1 mRNA expression measured at 50 to 100 microM by qPCR
# HepG2 [15] = assay: Downregulation of SREBP-1c protein expression in human HepG2 cells at 50 to 100 microM by immunoblotting; format: functional; procedure, shortened: as §2
# [16] = target: Oxysterols receptor LXR-beta (Homo sapiens) (UniProt P55055); assay: Agonist activity at LXRbeta (unknown origin) transfected in human CHO-K1 cells assessed as induction of transactivation at 50 microM by luciferase reporter gene transactivation assay relative to control
# HepG2 [17] = assay: Downregulation of SREBP-1c mRNA expression in human HepG2 cells at 50 to 100 microM by qPCR; format: functional; procedure, shortened: as §1
# HepG2 [18] = assay: Downregulation of FAS protein expression in human HepG2 cells at 50 to 100 microM by immunoblotting; format: functional; procedure, shortened: as §2
# RAW264.7 [19] = assay: Induction of cholesterol efflux genes in mouse RAW264.7 cells assessed as increase in LXRalpha protein expression measured at 100 microM by immunoblotting; format: functional, cell-based; procedure, shortened: as §2
# RAW264.7 [20] = assay: Induction of LXR-responsive genes in mouse RAW264.7 cells assessed as increase in ABCA1 protein expression measured at 100 microM by immunoblotting; format: functional, cell-based; procedure, shortened: as §2
# RAW264.7 [21] = assay: Induction of cholesterol efflux in mouse RAW264.7 cells assessed as reduction in cellular cholesterol level at 100 microM in presence of higher cholesterol relative to control; format: functional; parameters: scale not given: the % may be the effect or the level left
# RAW264.7 [22] = assay: Induction of LXR-responsive genes in mouse RAW264.7 cells assessed as increase in Abca1 mRNA expression measured at 50 to 100 microM by qPCR; format: functional, cell-based; procedure, shortened: as §1
# [23] = target: Oxysterols receptor LXR-beta (Homo sapiens) (UniProt P55055); assay: Agonist activity at LXRbeta (unknown origin) transfected in human CHO-K1 cells assessed as induction of transactivation by luciferase reporter gene transactivation assay relative to control
# [24] = target: T2, Oxysterols receptor LXR-alpha (Homo sapiens); assay: Agonist activity at LXRalpha (unknown origin) transfected in human CHO-K1 cells assessed as induction of transactivation at 50 to 200 microM by luciferase reporter gene transactivation assay relative to control; format: cell-based
# Procedure, shortened: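 CHO-K1 cells in DMEM/F12 with 10% heat-inactivated FBS and 1% penicillin/streptomycin, co-transfected with pGL4.35 GAL4-UAS luciferase reporter, pSV-β-galactosidase and a human LXRα plasmid (pFN26A). After 24 h, cells were treated 24 h with 50, 100 or 200 µM. Firefly luciferase was normalized to β-galactosidase in the same lysate and expressed vs control, mean ± SE, n = 3.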
# HepG2 [25] = assay: Downregulation of FAS mRNA expression in human HepG2 cells at 50 to 100 microM by qPCR; format: functional; procedure, shortened: as §1
# RAW264.7 [26] = assay: Induction of cholesterol efflux genes in mouse RAW264.7 cells assessed as increase in LXRalpha mRNA expression measured at 50 to 100 microM by qPCR; format: functional; procedure, shortened: as §1
# RAW264.7 [27] = assay: Induction of cholesterol efflux genes in mouse RAW264.7 cells assessed as increase in LXRbeta mRNA expression measured by qPCR; format: functional, cell-based; procedure, shortened: as §1
# RAW264.7 [28] = assay: Induction of cholesterol efflux in mouse RAW264.7 cells assessed as reduction in cellular cholesterol level at 100 microM relative to control; format: functional; parameters: scale not given: the % may be the effect or the level left
# RAW264.7 [29] = assay: Induction of cholesterol efflux genes in mouse RAW264.7 cells assessed as increase in LXRbeta mRNA expression measured at 100 microM by qPCR; format: functional; procedure, shortened: as §1
# HepG2 [30] = assay: Downregulation of LXRalpha mRNA expression in human HepG2 cells at 50 to 100 microM by qPCR; format: functional; procedure, shortened: as §1
smiles,measurement,setting,value
CCN(c1ccc(C(O)(C(F)(F)F)C(F)(F)F)cc1)S(=O)(=O)c1ccccc1,EC50,[1],10 nM
same,Activity,[2],Dose-dependent effect
same,Activity,HepG2 [3],inactive
same,Activity,[4],Dose-dependent effect
same,EC50,[5],320 nM
CC12CCC(CC1)C(C)(C)O2 [EUCALYPTOL],Activity,RAW264.7 [6],35%
same,inhibition (INH),HepG2 [7],40%
same,inhibition (INH),HepG2 [8],30%
same,Activity,HepG2 [9],Active
same,fold change (FC),[10],2.3
same,Activity,RAW264.7 [11],Active
same,Activity,HepG2 [12],Active
same,fold change (FC),[13],2
same,Activity,RAW264.7 [14],Active
same,inhibition (INH),HepG2 [15],25%
same,fold change (FC),[16],1.4
same,inhibition (INH),HepG2 [17],25%
same,inhibition (INH),HepG2 [18],50%
same,Activity,RAW264.7 [19],Active
same,Activity,RAW264.7 [20],Active
same,Activity,RAW264.7 [21],17%
same,Activity,RAW264.7 [22],Active
same,Activity,[23],Dose-dependent effect
same,Activity,[2],inactive
same,Activity,[24],> 75%
same,inhibition (INH),HepG2 [25],24%
same,Activity,[4],inactive
same,Activity,RAW264.7 [26],20%
same,Activity,RAW264.7 [27],Dose-dependent effect
same,Activity,RAW264.7 [28],17%
same,Activity,RAW264.7 [29],50%
same,inhibition (INH),HepG2 [30],10%
